Values after ≈ are worked out from the molar mass of the structure shown.
Key:
Assay type in all cases: functional
Escherichia coli [1] = assay: Antibacterial activity against Escherichia coli isolate 12-5
Summary of the method: (§1)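 MIC determined in vitro by a standard technique and defined as the lowest compound concentration giving complete inhibition of bacterial growth. The Gram-positive and Gram-negative panels were tested alongside gemifloxacin, levofloxacin and ciprofloxacin reference drugs.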

Klebsiella pneumoniae [2] = assay: Antibacterial activity against Klebsiella pneumoniae isolate 12-2; summary of the method: as §1
[3] = system: Staphylococcus epidermidis; assay: Antibacterial activity against methicillin-sensitive Staphylococcus epidermidis isolate 12-1; summary of the method: as §1
[4] = system: Staphylococcus epidermidis; assay: Antibacterial activity against methicillin-resistant Staphylococcus epidermidis isolate 12-5
Summary of the method: (§2)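 MIC determined in vitro by standard techniques, defined as the lowest compound concentration giving complete inhibition of bacterial growth. Gemifloxacin, levofloxacin and ciprofloxacin were tested alongside as reference drugs.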

Escherichia coli [5] = assay: Antibacterial activity against extended-spectrum beta-lactamase-producing Escherichia coli isolate 12-2; summary of the method: as §1
Staphylococcus aureus [6] = assay: Antibacterial activity against Staphylococcus aureus […]; summary of the method: as §1
Staphylococcus aureus [7] = assay: Antibacterial activity against methicillin-sensitive Staphylococcus aureus isolate 12-10; summary of the method: as §1
Escherichia coli [8] = assay: Antibacterial activity against extended-spectrum beta-lactamase-producing Escherichia coli isolate 12-4; summary of the method: as §1
Escherichia coli [9] = assay: Antibacterial activity against Escherichia coli isolate 12-4; summary of the method: as §1
[10] = system: Staphylococcus epidermidis; assay: Antibacterial activity against methicillin-sensitive Staphylococcus epidermidis isolate 12-2; summary of the method: as §1
Staphylococcus aureus [11] = assay: Antibacterial activity against methicillin-sensitive Staphylococcus aureus isolate 12-6; summary of the method: as §1
Streptococcus pneumoniae [12] = assay: Antibacterial activity against Streptococcus pneumoniae isolate 12-5; summary of the method: as §1
Pseudomonas aeruginosa [13] = assay: Antibacterial activity against Pseudomonas aeruginosa isolate 12-1; summary of the method: as §1
Staphylococcus aureus [14] = assay: Antibacterial activity against methicillin-resistant Staphylococcus aureus isolate 12-15; summary of the method: as §2
Klebsiella pneumoniae [15] = assay: Antibacterial activity against Klebsiella pneumoniae isolate 12-1; summary of the method: as §1
[16] = system: Staphylococcus epidermidis; assay: Antibacterial activity against methicillin-resistant Staphylococcus epidermidis isolate 12-35; summary of the method: as §2
Staphylococcus aureus [17] = assay: Antibacterial activity against methicillin-sensitive Staphylococcus aureus isolate 12-7; summary of the method: as §1
Escherichia coli [18] = assay: Antibacterial activity against extended-spectrum beta-lactamase-producing Escherichia coli isolate 12-1; summary of the method: as §1
Pseudomonas aeruginosa [19] = assay: Antibacterial activity against Pseudomonas aeruginosa isolate 12-2; summary of the method: as §1
Streptococcus pneumoniae [20] = assay: Antibacterial activity against Streptococcus pneumoniae isolate 12-2; summary of the method: as §1
Staphylococcus aureus [21] = assay: Antibacterial activity against methicillin-resistant Staphylococcus aureus isolate 12-13; summary of the method: as §2
Klebsiella pneumoniae [22] = assay: Antibacterial activity against extended-spectrum beta-lactamase-producing Klebsiella pneumoniae isolate 12-1; summary of the method: as §1
Klebsiella pneumoniae [23] = assay: Antibacterial activity against extended-spectrum beta-lactamase-producing Klebsiella pneumoniae isolate 12-4; summary of the method: as §1
Klebsiella pneumoniae [24] = assay: Antibacterial activity against Klebsiella pneumoniae isolate 12-4; summary of the method: as §1
Escherichia coli [25] = assay: Antibacterial activity against Escherichia coli ATCC 25922; summary of the method: as §1
Klebsiella pneumoniae [26] = assay: Antibacterial activity against extended-spectrum beta-lactamase-producing Klebsiella pneumoniae isolate 12-2; summary of the method: as §1
[27] = system: Staphylococcus epidermidis; assay: Antibacterial activity against methicillin-sensitive Staphylococcus epidermidis isolate 12-3; summary of the method: as §1
Escherichia coli [28] = assay: Antibacterial activity against Escherichia coli isolate 12-1; summary of the method: as §1
[29] = system: Staphylococcus epidermidis; assay: Antibacterial activity against methicillin-resistant Staphylococcus epidermidis isolate 12-33; summary of the method: as §2
Pseudomonas aeruginosa [30] = assay: Antibacterial activity against Pseudomonas aeruginosa ATCC 27853; summary of the method: as §1
Staphylococcus aureus [31] = assay: Antibacterial activity against methicillin-resistant Staphylococcus aureus isolate 12-3; summary of the method: as §2

## CO/N=C1\CN(c2nc3c(cc2F)c(=O)c(C(=O)O)cn3C2CC2)CC1CN (stereo unspecified) [GEMIFLOXACIN]
Escherichia coli [1]
  MIC: 16 µg/mL (≈ 41.1 µM)
Klebsiella pneumoniae [2]
  MIC: 0.06 µg/mL (≈ 0.154 µM)
[3]
  MIC: 0.06 µg/mL (≈ 0.154 µM)
[4]
  MIC: 0.015 µg/mL (≈ 0.0385 µM)
Escherichia coli [5]
  MIC: 16 µg/mL (≈ 41.1 µM)
Staphylococcus aureus [6]
  MIC: < 0.008 µg/mL
Staphylococcus aureus [7]
  MIC: 0.03 µg/mL (≈ 0.077 µM)
Escherichia coli [8]
  MIC: 2 µg/mL (≈ 5.14 µM)
Escherichia coli [9]
  MIC: 16 µg/mL (≈ 41.1 µM)
[10]
  MIC: 0.25 µg/mL (≈ 0.642 µM)
Staphylococcus aureus [11]
  MIC: 0.03 µg/mL (≈ 0.077 µM)
Streptococcus pneumoniae [12]
  MIC: 0.25 µg/mL (≈ 0.642 µM)
Pseudomonas aeruginosa [13]
  MIC: 8 µg/mL (≈ 20.5 µM)
Staphylococcus aureus [14]
  MIC: 0.03 µg/mL (≈ 0.077 µM)
Klebsiella pneumoniae [15]
  MIC: 0.03 µg/mL (≈ 0.077 µM)
[16]
  MIC: 0.008 µg/mL (≈ 0.0205 µM)
Staphylococcus aureus [17]
  MIC: 4 µg/mL (≈ 10.3 µM)
Escherichia coli [18]
  MIC: 8 µg/mL (≈ 20.5 µM)
Pseudomonas aeruginosa [19]
  MIC: 16 µg/mL (≈ 41.1 µM)
Streptococcus pneumoniae [20]
  MIC: 0.25 µg/mL (≈ 0.642 µM)
Staphylococcus aureus [21]
  MIC: 0.015 µg/mL (≈ 0.0385 µM)
Klebsiella pneumoniae [22]
  MIC: 2 µg/mL (≈ 5.14 µM)
Klebsiella pneumoniae [23]
  MIC: 2 µg/mL (≈ 5.14 µM)
Klebsiella pneumoniae [24]
  MIC: 0.06 µg/mL (≈ 0.154 µM)
Escherichia coli [25]
  MIC: 0.015 µg/mL (≈ 0.0385 µM)
Klebsiella pneumoniae [26]
  MIC: 2 µg/mL (≈ 5.14 µM)
[27]
  MIC: 0.06 µg/mL (≈ 0.154 µM)
Escherichia coli [28]
  MIC: 0.125 µg/mL (≈ 0.321 µM)
[29]
  MIC: 4 µg/mL (≈ 10.3 µM)
Pseudomonas aeruginosa [30]
  MIC: 1 µg/mL (≈ 2.57 µM)
Staphylococcus aureus [31]
  MIC: 0.03 µg/mL (≈ 0.077 µM)

Reference: ChEMBL document CHEMBL2331542, “Synthesis and in vitro antibacterial activity of quinolone/naphthyridone derivatives containing 3-alkoxyimino-4-(methyl)aminopiperidine scaffolds” (2013)
